According to PMC10616755 (RSC Advances, 2023):
Where two headings read alike, the source gives them in different places. Each block holds one molecule with its values, some of them ahead of it.

Assays:
MCF-7 [1] = test: MTT cytotoxicity assay, MCF-7; format: cell-based, human; conditions: for SI (MCF-7): selectivity index WI-38 vs MCF-7; for Cytotoxicity grade MCF-7: grade in words in text
In short: (§1)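 MTT viability assay on human HCT-116 and MCF-7 lines. Each test compound was run at 100, 50, 25, 12.5, 6.25, 3.125 and 1.56 μM, with IC50 determined per cell line.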

[2] = MTT cytotoxicity on normal lung fibroblast; format: cell-based, human; conditions: human, WI-38 normal lung fibroblast cells
HCT-116 [3] = test: MTT cytotoxicity assay, HCT-116; format: cell-based, human; conditions: for SI (HCT-116): selectivity index WI-38 vs HCT-116; for Cytotoxicity grade HCT-116: grade in words in text
In short: as §1

BAX = BAX level; format: cell-based; conditions: control = 1
BCL2 = BCL2 level; format: cell-based; conditions: control = 1
WI-38 = test: MTT cytotoxicity on normal lung fibroblast; format: cell-based, human; conditions: read-out: Cytotoxicity on WI-38 IC50; normal cell line, MTT assay
caspase-3 = test: Active caspase-3 level; format: cell-based, human
MCF-7 [4] = conditions: read-out: Cytotoxic activity IC50 MCF-7, cited from earlier work
p53 = test: Active p53 level; format: cell-based, human
HCT-116 [5] = conditions: read-out: Cytotoxic activity IC50 HCT-116, cited from earlier work
VEGFR-2 = VEGFR-2 (Homo sapiens, UniProt P35968); test: VEGFR-2; format: biochemical; conditions: VEGFR-2 inhibitory activity IC50
VEGFR-2, sequence (P35968 20-1356): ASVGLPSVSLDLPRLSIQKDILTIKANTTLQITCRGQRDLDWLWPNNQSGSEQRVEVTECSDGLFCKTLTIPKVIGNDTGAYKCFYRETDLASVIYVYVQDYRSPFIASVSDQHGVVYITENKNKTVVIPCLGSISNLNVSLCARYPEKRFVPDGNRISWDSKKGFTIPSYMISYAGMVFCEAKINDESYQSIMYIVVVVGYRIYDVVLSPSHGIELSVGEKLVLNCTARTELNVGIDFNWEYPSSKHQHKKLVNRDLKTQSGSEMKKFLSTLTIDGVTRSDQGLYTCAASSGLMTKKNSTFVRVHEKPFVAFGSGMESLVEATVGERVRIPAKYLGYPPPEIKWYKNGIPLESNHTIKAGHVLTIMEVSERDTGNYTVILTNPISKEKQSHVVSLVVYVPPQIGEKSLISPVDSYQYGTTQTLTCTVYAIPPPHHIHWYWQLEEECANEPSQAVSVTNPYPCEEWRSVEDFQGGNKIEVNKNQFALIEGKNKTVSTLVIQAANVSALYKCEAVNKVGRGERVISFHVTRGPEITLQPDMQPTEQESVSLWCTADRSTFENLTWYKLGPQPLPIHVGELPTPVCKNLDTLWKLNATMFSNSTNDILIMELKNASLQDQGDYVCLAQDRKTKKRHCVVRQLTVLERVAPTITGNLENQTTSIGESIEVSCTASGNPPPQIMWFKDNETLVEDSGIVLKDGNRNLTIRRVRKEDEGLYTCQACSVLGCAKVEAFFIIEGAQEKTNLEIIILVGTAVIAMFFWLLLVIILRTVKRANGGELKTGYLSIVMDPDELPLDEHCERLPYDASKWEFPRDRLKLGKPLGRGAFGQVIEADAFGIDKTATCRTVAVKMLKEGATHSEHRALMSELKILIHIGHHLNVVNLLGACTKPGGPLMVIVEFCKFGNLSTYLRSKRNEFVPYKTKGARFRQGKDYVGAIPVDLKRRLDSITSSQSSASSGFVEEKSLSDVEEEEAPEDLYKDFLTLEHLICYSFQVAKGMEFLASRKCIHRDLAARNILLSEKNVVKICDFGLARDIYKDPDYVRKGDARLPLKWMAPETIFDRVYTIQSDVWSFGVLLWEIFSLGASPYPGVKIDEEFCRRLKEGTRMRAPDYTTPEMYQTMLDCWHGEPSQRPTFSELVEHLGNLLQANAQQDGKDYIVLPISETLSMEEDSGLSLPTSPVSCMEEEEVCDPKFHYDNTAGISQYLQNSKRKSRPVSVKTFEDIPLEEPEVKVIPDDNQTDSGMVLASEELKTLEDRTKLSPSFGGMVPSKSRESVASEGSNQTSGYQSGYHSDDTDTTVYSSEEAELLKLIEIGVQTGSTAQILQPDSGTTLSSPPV

[6] = Homo sapiens, MCF7, read-out: Cytotoxic activity IC50 MCF-7
[7] = Homo sapiens, HCT-116, read-out: Cytotoxic activity IC50 HCT-116
[8] = read-out: Cytotoxic activity IC50 MCF-7, MTT assay
[9] = read-out: Cytotoxic activity IC50 HCT-116, MTT assay
[10] = sunitinib reference value ref 34,35
[11] = sorafenib reference value ref 36

Molecule: COc1cccc2c1C(=O)c1c(O)c3c(c(O)c1C2=O)C[C@@](O)(C(=O)CO)C[C@@H]3O[C@H]1C[C@H](N)[C@H](O)[C@H](C)O1 [DOX, Doxorubicin, reference compound]
- IC50 (MCF-7 [1]; [6]): 7.43 ± 0.2 µM
- SI (MCF-7) (MCF-7 [1]): 0.9
- IC50 [2]: 6.72 ± 0.5 µM
- IC50 (HCT-116 [3]; [7]): 9.27 ± 0.3 µM
- SI (HCT-116) (HCT-116 [3]): 0.72

Molecule: CN[C@@H]1C[C@H]2O[C@@](C)([C@@H]1OC)n1c3ccccc3c3c4c(c5c6ccccc6n2c5c31)C(=O)NC4 [Staurosporine]
- BAX fold change (BAX): 7.5517 fold change
- BAX fold change (BAX; listed as staurosporine): 7.55 fold change
- BCL2 fold change (BCL2): 0.3248 fold change
- BCL2 fold change (BCL2; listed as staurosporine): 0.33 fold change

Molecule: Cc1cccc(NC(=O)CCc2nc3cc(Cl)ccc3[nH]c2=O)c1 [Compound 12, 3-(6-Chloro-1,2-dihydro-2-oxoquinoxalin-3-yl)-N-m-tolylpropanamide]
- IC50 (MCF-7 [1]; [6]): 24.6 ± 1.9 µM
- IC50 (HCT-116 [3]; [7]): 28.4 ± 2.2 µM

Molecule: O=C(CCc1nc2cc(Cl)ccc2[nH]c1=O)Nc1ccccc1 [Compound 5, 3-(6-Chloro-1,2-dihydro-2-oxoquinoxalin-3-yl)-N-phenylpropanamide]
- IC50 (MCF-7 [1]; [6]): 39 ± 2.4 µM
- Cytotoxicity grade MCF-7 (MCF-7 [1]): moderate (21–50 (moderate))
- IC50 (HCT-116 [3]; [7]): 45.5 ± 2.7 µM
- Cytotoxicity grade HCT-116 (HCT-116 [3]): moderate (21–50 (moderate))

Molecule: Cc1ccc(NC(=O)CCc2nc3cc(Cl)ccc3[nH]c2=O)cc1 [Compound 11, 3-(6-Chloro-1,2-dihydro-2-oxoquinoxalin-3-yl)-N-p-tolylpropanamide]
- IC50 (MCF-7 [1]; [6]): 54 ± 3.1 µM
- IC50 (HCT-116 [3]; [7]): 61.4 ± 3.4 µM

Molecule: 2-(2-(3-(6-Chloro-3-oxo-3,4-dihydroquinoxalin-2-yl)propanoyl)hydrazine-1-carbonyl) benzoic acid [Compound 21]
- IC50 (MCF-7 [1]; [8]): 41.5 ± 2.5 µM
- IC50 (HCT-116 [3]; [9]): 48.2 ± 2.7 µM

Molecule: 4-(3-(6-Chloro-1,2-dihydro-2-oxoquinoxalin-3-yl)propaneamido)-4-oxobutanoic acid [Compound 20]
- IC50 (MCF-7 [1]; [8]): 10.2 ± 3.3 µM
- SI (MCF-7) (MCF-7 [1]): 9.15
- IC50 (WI-38): 93 ± 2.2 µM
- IC50 (HCT-116 [3]; [9]): 26.4 ± 3.8 µM
- SI (HCT-116) (HCT-116 [3]): 3.52

Molecule: CCN(CC)CCNC(=O)c1c(C)[nH]c(/C=C2\C(=O)Nc3ccc(F)cc32)c1C [Sunitinib]
- Caspase 3 (caspase-3; MCF-7 cells, control 47.88 ± 13.15): 384.53 ± 8.40 pg/mL
- Caspase 3 Fld (caspase-3; vs control): 8.031 fold
- IC50 (MCF-7 [4]; [10]): 4.77 ± 0.2 µM
- p53 (p53; MCF-7 cells, control 22.19 ± 8.39): 278.34 ± 5.27 pg/mL
- p53 Fld (p53; vs control): 12.543 fold
- IC50 (HCT-116 [5]; [10]): 3.42 ± 0.5 µM

Molecule: CNC(=O)c1cc(Oc2ccc(NC(=O)Nc3ccc(Cl)c(C(F)(F)F)c3)cc2)ccn1 [Sorafenib]
- IC50 (MCF-7 [4]; [11]): 16 ± 3.6 µM
- IC50 (HCT-116 [5]; [11]): 18.6 ± 1.9 µM

Molecule: 2,4-Dichloro-N′-(3-(6-chloro-3-oxo-3,4-dihydroquinoxalin-2-yl)-propanoyl) benzohydrazide [Compound 19]
- Cytotoxicity grade MCF-7 (MCF-7 [1]): very strong (1–10 (very strong))
- IC50 (MCF-7 [1]; [8]): 5.11 ± 0.8 µM
- SI (MCF-7) (MCF-7 [1]): 14.01
- IC50 (WI-38): 71.6 ± 2.8 µM
- Cytotoxicity grade HCT-116 (HCT-116 [3]): very strong (1–10 (very strong))
- IC50 (HCT-116 [3]; [9]): 6.18 ± 2.1 µM
- SI (HCT-116) (HCT-116 [3]): 11.58

- IC50 (VEGFR-2): 0.131 µM
Molecule: O=C(CCc1nc2cc(Cl)ccc2[nH]c1=O)Nc1ccccc1O [Compound 9, 3-(6-Chloro-1,2-dihydro-2-oxoquinoxalin-3-yl)-N-(2-hydroxyphenyl)propanamide]
- IC50 (MCF-7 [1]; [6]): 6.92 ± 0.5 µM
- SI (MCF-7) (MCF-7 [1]): 12.44
- IC50 [2]: 86.1 ± 4.1 µM
- IC50 (HCT-116 [3]; [7]): 7.19 ± 0.7 µM
- SI (HCT-116) (HCT-116 [3]): 11.98

Molecule: Cc1ccccc1NC(=O)CCc1nc2cc(Cl)ccc2[nH]c1=O [Compound 13, 3-(6-Chloro-1,2-dihydro-2-oxoquinoxalin-3-yl)-N-o-tolylpropanamide]
- IC50 (MCF-7 [1]; [6]): 18.9 ± 1.4 µM
- IC50 (HCT-116 [3]; [7]): 22.2 ± 1.9 µM

Molecule: O=C(CCc1nc2cc(Cl)ccc2[nH]c1=O)Nc1ccc(C(=O)O)cc1 [Compound 16, 4-(3-(6-Chloro-1,2-dihydro-2-oxoquinoxalin-3-yl)propanamido)benzoic acid]
- IC50 (MCF-7 [1]; [6]): 67.2 ± 3.5 µM
- Cytotoxicity grade MCF-7 (MCF-7 [1]): weak (51–100 (weak))
- IC50 (HCT-116 [3]; [7]): 75.1 ± 3.6 µM
- Cytotoxicity grade HCT-116 (HCT-116 [3]): weak (51–100 (weak))
